From ChEMBL document CHEMBL1132269, “Self-immolative anthracycline prodrugs for suicide gene therapy” (J Med Chem, 1999)
Where “and” joins values, the source holds several entries; their conditions need not be identical. Identical values can stand only once.

Experiments:
MDA-MB-361 [1] = assay: The compound was tested for extracellular cytotoxicity against MDA MB 361(mammary carcinoma cell line) expressing carboxypeptidase stCPG2.; type: functional, cell-based; conditions: Homo sapiens
How it was run: (§1)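 MDA MB 361 breast carcinoma cells stably expressing surface-tethered CPG2 (stCPG2(Q)3), intracellular CPG2 (CPG2*) or control beta-galactosidase (LacZ). Compounds dissolved in DMSO at 10 mM (stock) just before treatment. After exposure, cells harvested and reseeded in quadruplicate at ~2 × 10^3 cells/well. Cells fixed and stained with sulforhodamine-B once control plates reached confluence, absorbance read at 590 nm. Growth expressed as % of control, IC50 interpolated.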

MDA-MB-361 [2] = assay: The compound was tested for intracellular cytotoxicity against MDA MB 361(mammary carcinoma cell line) expressing LacZ (beta-galactosidase).; type: functional, cell-based; conditions: Homo sapiens; how it was run: as §1
MDA-MB-361 [3] = assay: The compound was tested for intracellular cytotoxicity against MDA MB 361(mammary carcinoma cell line) expressing carboxypeptidase G2(CPG2).; type: functional, cell-based; conditions: Homo sapiens; how it was run: as §1
[4] = Half life period in the absence of CPG2 (carboxypeptidase) enzyme; type: ADME
How it was run: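 Prodrug at 100 μM in phosphate-buffered saline (pH 7.4), 37 °C, without enzyme; samples injected at timed intervals on reverse-phase HPLC, isocratic methanol/water/10 mM NaH2PO4 (pH 5.0), detection at 500 nm. Chemical half-life from slope of semilog plot.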

CPG2 (carboxypeptidase) = assay: Half life period in the presence of CPG2 (carboxypeptidase) enzyme; type: ADME
How it was run: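 Prodrug at 100 μM in phosphate-buffered saline (pH 7.4), 37 °C, with 50 mU CPG2; timed samples analysed by reverse-phase HPLC, absorbance 500 nm. Plots linear on linear axes, so apparent half-life taken as time for concentration to fall to half its starting value.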

MDA-MB-361 [5] = assay: The compound was tested for intracellular cytotoxicity against MDA MB 361(mammary carcinoma cell line) in the presence of CPG2 prodrug; type: functional, cell-based; conditions: Homo sapiens
How it was run: (§2)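 Cytotoxicity differential: ratio of a prodrug's IC50 in MDA MB 361 cells expressing stCPG2(Q)3 or CPG2* to its IC50 in LacZ control cells. IC50 values come from a sulforhodamine-B growth assay (cells reseeded in quadruplicate after treatment, stained at control confluence, A590, % control growth, interpolation). Prodrug:drug ratio taken in LacZ cells.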

[6] = Ratio of the intracellular cytotoxicities against MDA MB 361(mammary carcinoma cell line) expressing LacZ (beta-galactosidase). between prodrug and drug.; type: functional
How it was run: (§3)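 MDA MB 361 cells stably expressing surface-tethered CPG2 (stCPG2(Q)3) or β-galactosidase control (LacZ) treated with compound (10 mM DMSO stock made fresh), then reseeded in quadruplicate at ~2 × 10^3 cells/well; fixed and sulforhodamine-B stained when controls confluent, A590. IC50 interpolated from % control growth; ratio = LacZ vs stCPG2(Q)3 IC50 or prodrug vs drug IC50 in LacZ cells.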

[7] = Ratio of the extracellular cytotoxicities against MDA MB 361(mammary carcinoma cell line) expressing LacZ and carboxypeptidase stCPG2 of the prodrug.; type: functional; how it was run: as §3
MDA-MB-361 [8] = assay: The compound was tested for extracellular cytotoxicity against MDA MB 361(mammary carcinoma cell line) in the presence of stCPG2 prodrug; type: functional, cell-based; conditions: Homo sapiens; how it was run: as §2

SMILES | IC50 (MDA-MB-361 [1]) [nM] | IC50 (MDA-MB-361 [2]) [nM] | IC50 (MDA-MB-361 [3]) [nM] | half-life [4] [min] | half-life (CPG2 (carboxypeptidase)) [min] | IC50 (MDA-MB-361 [5]) [nM] | Ratio [6] | Ratio [7] | IC50 (MDA-MB-361 [8]) [nM]
COc1cccc2c1C(=O)c1c(O)c3c(c(O)c1C2=O)C[C@@](O)(C(=O)CO)C[C@@H]3O[C@H]1C[C@H](N)[C@H](O)[C@H](C)O1 [DOXORUBICIN] | 18 | 12 | 33 |  |  |  |  |  | 
COc1cccc2c1C(=O)c1c(O)c3c(c(O)c1C2=O)C[C@@](O)(C(C)=O)C[C@@H]3OC1CC(NC(=O)OCc2ccc(OC(=O)NC(CCC(=O)O)C(=O)O)cc2)C(O)C(C)O1 (stereo partly drawn) |  | 115 |  | 1480 | 132 | 405 | 6.8 | 0.3 and 0.7 | 177
COc1cccc2c1C(=O)c1c(O)c3c(c(O)c1C2=O)C[C@@](O)(C(=O)CO)C[C@@H]3OC1CC(NC(=O)OCc2ccc(NC(=O)NC(CCC(=O)O)C(=O)O)cc2)C(O)C(C)O1 (stereo partly drawn) |  | 256 |  | 948 | 42 | 47 | 21.3 | 5.4 and 10.7 | 24
COc1cccc2c1C(=O)c1c(O)c3c(c(O)c1C2=O)C[C@@](O)(C(C)=O)C[C@@H]3OC1CC(NC(=O)OCc2ccc(NC(=O)NC(CCC(=O)O)C(=O)O)cc2)C(O)C(C)O1 (stereo partly drawn) |  | 112 |  | 1190 | 38.7 | 123 | 6.6 |  | 29
COc1cccc2c1C(=O)c1c(O)c3c(c(O)c1C2=O)C[C@@](O)(C(C)=O)C[C@@H]3O[C@H]1C[C@H](N)[C@H](O)[C@H](C)O1 [DAUNORUBICIN] |  | 17 |  |  |  | 36 |  |  | 21
COc1cccc2c1C(=O)c1c(O)c3c(c(O)c1C2=O)C[C@@](O)(C(=O)CO)C[C@@H]3OC1CC(NC(=O)OCc2ccc(OC(=O)NC(CCC(=O)O)C(=O)O)cc2)C(O)C(C)O1 (stereo partly drawn) |  | 279 |  | 1700 | 267 | 204 | 23.3 | 1.4 and 3 | 92
